How the values were obtained:
[1] = biological target: T1, GABA-A receptor; alpha-1/beta-2/gamma-2 (Rattus norvegicus) (UniProt P18508+P62813+P63138); assay: Ratio of currents mediated by rat Alpha-1-beta-2-gamma-2L GABA-A receptor expressed in Xenopus oocytes at 0.1 uM in presence of 2 uM GABA; format: cell-based; details: Oocyte
How it was run: (§1)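 Rat α1β2γ2L GABAA receptors expressed in Xenopus oocytes. Test compound at 0.1, 1 or 10 µM was co-applied with 2 µM GABA, the control GABA concentration. The value is the ratio of current with compound to current without it. At least four oocytes per concentration, with standard error of the mean.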

[2] = biological target: T1, GABA-A receptor; alpha-1/beta-2/gamma-2 (Rattus norvegicus); assay: Ratio of currents mediated by rat Alpha-1-beta-2-gamma-2L GABA-A receptor expressed in Xenopus oocytes at 1.0 uM in presence of 2 uM GABA; format: cell-based; details: Oocyte; how it was run: as §1
[3] = Dose required for measuring the loss of righting reflex (LRR) in Xenopus laevis tadpoles; format: functional
How it was run: (§2)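 Xenopus laevis tadpoles scored for loss of swimming (LSR) or righting (LRR) response. 10 animals were used at each of five or more concentrations. Error given as standard error of the mean.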

[4] = Dose required for measuring loss of swimming reflex (LSR) in Xenopus laevis tadpoles; format: functional; how it was run: as §2
[5] = biological target: T1, GABA-A receptor; alpha-1/beta-2/gamma-2 (Rattus norvegicus); assay: Ratio of currents mediated by rat Alpha-1-beta-2-gamma-2L GABA-A receptor expressed in Xenopus oocytes at 10 uM in presence of 2 uM GABA; format: cell-based; details: Oocyte; how it was run: as §1
[6] = biological target: T1, GABA-A receptor; alpha-1/beta-2/gamma-2 (Rattus norvegicus); assay: Ratio of currents mediated by rat Alpha-1-beta-2-gamma-2L GABA-A receptor expressed in Xenopus oocytes at 10 uM in the absence of GABA; format: cell-based; details: Oocyte
How it was run: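 Direct gating on rat α1β2γ2L GABAA receptors in Xenopus oocytes. Compound at 10 µM was applied with no GABA. The value is the compound-only current divided by the current from 2 µM GABA alone. At least four oocytes, with standard error of the mean.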

[7] = biological target: GABA-A receptor; anion channel; assay: Displacement of [35S]TBPS from picrotoxin site of GABA-A receptor of rat brain membranes; format: cell membranes, Membrane

Row | Compound | Ratio [1] | Ratio [2] | ED50 [3] [µM] | ED50 [4] [µM] | Ratio [5] | Ratio [6] | IC50 [7] [nM]
1 | CC(=O)[C@H]1CC[C@H]2[C@@H]3CC[C@H]4C[C@H](O)CC[C@]4(C)[C@H]3CC[C@]12C | 1.26 | 3.89 | 0.42 | 5.5 | 9.65 | 0.37 | –
2 | CC(=O)[C@H]1CC[C@H]2[C@@H]3[C@H](C)C[C@H]4C[C@H](O)CC[C@]4(C)[C@H]3CC[C@]12C | – | – | 2.68 | 5.5 | – | – | 5990
3 | CC(=O)[C@H]1CC[C@H]2[C@@H]3[C@@H](C)C[C@@H]4C[C@H](O)CC[C@]4(C)[C@H]3CC[C@]12C | – | – | 1.36 | 5.5 | – | – | 1240
4 | CC(=O)[C@H]1CC[C@H]2[C@@H]3C[C@H](C)[C@H]4C[C@H](O)CC[C@]4(C)[C@H]3CC[C@]12C | 1.01 | 1.17 | 1.4 | 8.9 | 3.24 | 0.06 | 2940
5 | CC(=O)[C@H]1CC[C@H]2[C@@H]3[C@H](C)C[C@@H]4C[C@H](O)CC[C@]4(C)[C@H]3CC[C@]12C | – | – | 1.67 | 5.5 | – | – | 1040
6 | CC(=O)[C@H]1CC[C@H]2[C@@H]3[C@H](C)C[C@@H]4C[C@@H](O)CC[C@]4(C)[C@H]3CC[C@]12C | – | – | 1.25 | 10 | – | – | 10800
7 | CC(=O)[C@H]1CC[C@H]2[C@@H]3CC[C@@H]4C[C@H](O)CC[C@]4(C)[C@H]3CC[C@]12C | 1.2 | 2.82 | 0.06 | 0.3 | 9.77 | 0.06 | –
8 | CC(=O)[C@H]1CC[C@H]2[C@@H]3[C@@H](C)C[C@H]4C[C@H](O)CC[C@]4(C)[C@H]3CC[C@]12C | – | – | 1.34 | 5.5 | – | – | 1240
9 | CC(=O)[C@H]1CC[C@H]2[C@@H]3C[C@H](C)[C@@H]4C[C@H](O)CC[C@]4(C)[C@H]3CC[C@]12C | 0.96 | 1.02 | 2.66 | 5.5 | 2.51 | 0.15 | 3080
10 | CC(=O)[C@H]1CC[C@H]2[C@@H]3C[C@@H](C)[C@H]4C[C@H](O)CC[C@]4(C)[C@H]3CC[C@]12C | 2.5 | 7.7 | 0.51 | 1.05 | 10 | 0.59 | 5.7
11 | CC(=O)[C@H]1CC[C@H]2[C@@H]3[C@H](C)C[C@H]4C[C@@H](O)CC[C@]4(C)[C@H]3CC[C@]12C | – | – | 1.63 | 5.5 | – | – | –
12 | CC(=O)[C@H]1CC[C@H]2[C@@H]3C[C@@H](C)[C@@H]4C[C@H](O)CC[C@]4(C)[C@H]3CC[C@]12C | 1.48 | 4.36 | 0.4 | 0.55 | 22.5 | 0.62 | 45

Source: ChEMBL document CHEMBL1143613, “Neurosteroid analogues. 10. The effect of methyl group substitution at the C-6 and C-7 positions on the GABA modulatory and anesthetic actions of (3alpha,5alpha)- and (3alpha,5beta)-3-hydroxypregnan-20-one” (J Med Chem, 2005)
